Measurements reported in publication PMC6392825 (ChemistryOpen, 2019).
In brackets after ≈: the same amount, converted by molar mass.

What was measured:
HepG2 [1] = assay: Intracellular ROS assay; type: cell-based; conditions: for activity at 1 µM / activity at 10 µM: Homo sapiens, HepG2, read-out: Intracellular ROS, percentage compared to the untreated control cells (ROS/SRB)
Method in brief: (§1)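 Cells seeded at 20000/well and grown 24 h at 37 °C, 10% CO2, then treated with test compound at 10 and 1 μM in serum-free medium. NAC and doxorubicin served as controls. After a PBS wash, cells were loaded with 20 μM DCFH-DA for 30 min, washed, and held 1 h in phenol red-free DMEM. Fluorescence read at ex 485/em 535 nm and normalized to SRB in the same well. Reported as % of untreated control, n ≥ 3, two-tailed t-test with unequal variances.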

HT‐29 [2] = assay: Cytotoxicity, mitochondrial activity; type: cell-based; conditions: Homo sapiens, HT-29, 72 h, read-out: IC50 MTT
Method in brief: (§2)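 Seeded at 20000 cells/well in DMEM and grown 24 h at 37 °C, 10% CO2. Medium was then replaced with serum-free medium holding test compound (25 mM DMSO stock) at various concentrations for 72 h, in triplicate; doxorubicin was the positive control. MTT (5 mg/mL stock in PBS) added for 2 h, formazan dissolved in DMSO, A570. IC50 derived from % surviving cells, reported as mean ± SD combined with SRB data.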

HepG2 [3] = assay: Cytotoxicity, mitochondrial activity; type: cell-based; conditions: Homo sapiens, HepG2, 72 h, read-out: IC50 MTT
Method in brief: as §2

HT‐29 [4] = assay: Intracellular ROS assay; type: cell-based; conditions: for activity at 1 µM / activity at 10 µM: Homo sapiens, HT-29, read-out: Intracellular ROS, percentage compared to the untreated control cells (ROS/SRB)
Method in brief: as §1

Caco‐2 [5] = assay: Cytotoxicity, mitochondrial activity; type: cell-based; conditions: Homo sapiens, Caco-2, 72 h, read-out: IC50 MTT
Method in brief: as §2

EA.hy926 [6] = assay: Intracellular ROS assay; type: cell-based; conditions: Homo sapiens, EA.hy 926, read-out: Intracellular ROS, percentage compared to the untreated control cells (ROS/SRB)
Method in brief: as §1

HT‐29 [7] = assay: Cell growth inhibition, protein content; type: cell-based; conditions: Homo sapiens, HT-29, 72 h, read-out: IC50 SRB
Method in brief: (§3)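 Cell lines from ATCC, grown in DMEM+glutamax with 1% NEAA, 1% P/S and 10% FBS at 37 °C, 10% CO2. Seeded at 20000 cells/well for 24 h, then exposed to test compound (25 mM DMSO stock) for three days. Fixed with cold TCA for 1 h at 4 °C, stained 30 min with 0.4% SRB in 1% acetic acid, dissolved in 10 mM Tris, A490. Triplicate; IC50 given as mean ± SD combined with MTT data (n ≥ 3).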

[8] = Water solubility, shake flask method, 0.1 M phosphate buffer pH 6.8; type: physicochemical; conditions: 37 °C, pH 6.8, aqueous buffer, thermodynamic from solid
EA.hy926 [9] = assay: Cell growth inhibition, protein content; type: cell-based; conditions: Homo sapiens, EA.hy 926, 72 h, read-out: IC50 SRB
Method in brief: as §3

EA.hy926 [10] = assay: Cytotoxicity, mitochondrial activity; type: cell-based; conditions: Homo sapiens, EA.hy 926, 72 h, read-out: IC50 MTT
Method in brief: as §2

[11] = Chemical antioxidant capacity, FRAP assay
Caco‐2 [12] = assay: Cell growth inhibition, protein content; type: cell-based; conditions: Homo sapiens, Caco-2, 72 h, read-out: IC50 SRB
Method in brief: as §3

Caco‐2 [13] = assay: Intracellular ROS assay; type: cell-based; conditions: for change of intracellular ROS in words: Caco‐2, vs untreated control, 10 and 1 μM; for activity at 1 µM / activity at 10 µM: Homo sapiens, Caco-2, read-out: Intracellular ROS, percentage compared to the untreated control cells (ROS/SRB)
Method in brief: as §1

HepG2 [14] = assay: Cell growth inhibition, protein content; type: cell-based; conditions: Homo sapiens, HepG2, 72 h, read-out: IC50 SRB
Method in brief: as §3

## COc1cc(/C=C/C(=O)/C=C(O)/C=C/c2cccc3cnccc23)ccc1O [3 e, (1E,4Z,6E)‐5‐Hydroxy‐1‐(4‐hydroxy‐3‐methoxyphenyl)‐7‐(isoquinolin‐5‐yl)hepta‐1,4,6‐triene‐3‐one]
HepG2 [1]
  activity at 1 µM: 103 ± 5.1%
  activity at 10 µM: 96.7 ± 4.3%
HT‐29 [2]
  IC50: 1.3 ± 0.5 µM
HepG2 [3]
  IC50: 4.7 ± 0.2 µM
HT‐29 [4]
  activity at 1 µM: 80.6 ± 4.8%
  activity at 10 µM: 67.6 ± 5.1%
Caco‐2 [5]
  IC50: 6.9 ± 0.3 µM
EA.hy926 [6]
  activity at 1 µM: 96.3 ± 4.3%
  activity at 10 µM: 120 ± 4.4%
HT‐29 [7]
  IC50: 10.7 ± 1.6 µM
[8]
  solubility at 90 min: 1.1 ± 0.2 µM (≈ 0.411 µg/mL)
  solubility at 24 h: 1.4 ± 0.2 µM (≈ 0.523 µg/mL)
EA.hy926 [9]
  IC50: 16.2 ± 0.6 µM
EA.hy926 [10]
  IC50: 5.2 ± 0.2 µM
[11]
  FRAP (Trolox equivalent per μM): 0.21 Trolox equivalent per μM
  FRAP (curcumin equivalent per μM): 0.20 curcumin equivalent per μM
Caco‐2 [12]
  IC50: 17.7 ± 3 µM
Caco‐2 [13]
  change of intracellular ROS in words: significantly decreased ROS production
  activity at 1 µM: 92.8 ± 11.9%
  activity at 10 µM: 72.7 ± 5.1%
HepG2 [14]
  IC50: 7.3 ± 0.3 µM

## COc1cc(/C=C/C(=O)/C=C(O)/C=C/c2ccccn2)ccc1O [3 b, (1E,4Z,6E)‐5‐Hydroxy‐1‐(4‐hydroxy‐3‐methoxyphenyl)‐7‐(pyridin‐2‐yl)hepta‐1,4,6‐triene‐3‐one]
HepG2 [1]
  activity at 1 µM: 108 ± 6.7%
  activity at 10 µM: 91.9 ± 9.2%
HT‐29 [2]
  IC50: 34.3 ± 2.7 µM
HepG2 [3]
  IC50: 24.6 ± 4.8 µM
HT‐29 [4]
  activity at 1 µM: 80.8 ± 2.5%
  activity at 10 µM: 93.6 ± 3.1%
Caco‐2 [5]
  IC50: 22.3 ± 0.9 µM
EA.hy926 [6]
  activity at 1 µM: 100 ± 7%
  activity at 10 µM: 127 ± 4.9%
HT‐29 [7]
  IC50: 34.8 ± 1.2 µM
[8]
  solubility at 90 min: 9.9 ± 0.4 µM (≈ 3.2 µg/mL)
  solubility at 24 h: 11.6 ± 0.6 µM (≈ 3.75 µg/mL)
EA.hy926 [9]
  IC50: 3.1 µM
EA.hy926 [10]
  IC50: 1.1 ± 0.1 µM
[11]
  FRAP (Trolox equivalent per μM): 0.41 Trolox equivalent per μM
  FRAP (curcumin equivalent per μM): 0.40 curcumin equivalent per μM
Caco‐2 [12]
  IC50: 25.8 ± 1.1 µM
Caco‐2 [13]
  activity at 1 µM: 92.7 ± 5.4%
  activity at 10 µM: 99.7 ± 6.2%
HepG2 [14]
  IC50: 20.6 ± 1.4 µM

## COc1cc(/C=C/C(=O)/C=C(O)/C=C/c2ccnc3ccccc23)ccc1O [3 d, (1E,4Z,6E)‐5‐Hydroxy‐1‐(4‐hydroxy‐3‐methoxyphenyl)‐7‐(quinolin‐4‐yl)hepta‐1,4,6‐triene‐3‐one]
HepG2 [1]
  activity at 1 µM: 90.7 ± 7.4%
  activity at 10 µM: 99.6 ± 11.7%
HT‐29 [2]
  IC50: 47 ± 1 µM
HepG2 [3]
  IC50: 44.8 ± 5.5 µM
HT‐29 [4]
  activity at 1 µM: 71.3 ± 4.9%
  activity at 10 µM: 96.9 ± 8%
Caco‐2 [5]
  IC50: 46.3 ± 3.7 µM
EA.hy926 [6]
  activity at 1 µM: 95.6 ± 7%
  activity at 10 µM: 132 ± 6.5%
HT‐29 [7]
  IC50: 47.2 ± 2.2 µM
[8]
  solubility at 90 min: 3.6 ± 1.1 µM (≈ 1.34 µg/mL)
  solubility at 24 h: 4.4 ± 1.3 µM (≈ 1.64 µg/mL)
EA.hy926 [9]
  IC50: 60.2 ± 10.4 µM
EA.hy926 [10]
  IC50: 42.3 ± 1.2 µM
[11]
  FRAP (Trolox equivalent per μM): 0.20 Trolox equivalent per μM
  FRAP (curcumin equivalent per μM): 0.20 curcumin equivalent per μM
Caco‐2 [12]
  IC50: 40.8 ± 1.6 µM
Caco‐2 [13]
  activity at 1 µM: 94.2 ± 5%
  activity at 10 µM: 108 ± 4.4%
HepG2 [14]
  IC50: 55.4 ± 0.3 µM

## O=C(/C=C(O)/C=C/c1ccccn1)/C=C/c1c[nH]c2ccccc12 [3 j, (1E,4Z,6E)‐5‐Hydroxy‐1‐(1H‐indol‐3‐yl)‐7‐(pyridin‐2‐yl)hepta‐1,4,6‐trien‐3‐one]
HepG2 [1]
  activity at 1 µM: 92.6 ± 6.5%
  activity at 10 µM: 96.6 ± 5.9%
HT‐29 [2]
  IC50: 33.8 ± 3.5 µM
HepG2 [3]
  IC50: 38.9 ± 0.8 µM
HT‐29 [4]
  activity at 1 µM: 114 ± 15.5%
  activity at 10 µM: 102 ± 6.4%
Caco‐2 [5]
  IC50: 35.5 ± 0.4 µM
EA.hy926 [6]
  activity at 1 µM: 90.8 ± 2.4%
  activity at 10 µM: 111 ± 3.5%
HT‐29 [7]
  IC50: 46 ± 3 µM
[8]
  solubility at 90 min: 10.7 ± 0.4 µM (≈ 3.39 µg/mL)
  solubility at 24 h: 7.9 ± 0.2 µM (≈ 2.5 µg/mL)
EA.hy926 [9]
  IC50: 3.7 ± 0.2 µM
EA.hy926 [10]
  IC50: 1.4 ± 0.2 µM
[11]
  FRAP (Trolox equivalent per μM): 0.16 Trolox equivalent per μM
  FRAP (curcumin equivalent per μM): 0.15 curcumin equivalent per μM
Caco‐2 [12]
  IC50: 40.2 ± 1.9 µM
Caco‐2 [13]
  activity at 1 µM: 98.2 ± 2.6%
  activity at 10 µM: 84.9 ± 7%
HepG2 [14]
  IC50: 34 ± 2.8 µM

## COc1cc(/C=C/C(=O)/C=C(O)/C=C/c2cccnc2)ccc1O [3 a, (1E,4Z,6E)‐5‐Hydroxy‐1‐(4‐hydroxy‐3‐methoxyphenyl)‐7‐(pyridin‐3‐yl)hepta‐1,4,6‐triene‐3‐one]
HepG2 [1]; HepG2, vs untreated control, 10 and 1 μM
  change of intracellular ROS in words: significantly decreased ROS signal
HepG2 [1]
  activity at 1 µM: 116 ± 12.8%
  activity at 10 µM: 82.3 ± 1.9%
HT‐29 [2]
  IC50: 17.9 ± 0.1 µM
HepG2 [3]
  IC50: 14.1 ± 0.3 µM
HT‐29 [4]; HT‐29, vs untreated control, 10 and 1 μM
  change of intracellular ROS in words: significantly decreased ROS signal
HT‐29 [4]
  activity at 1 µM: 83.2 ± 3.2%
  activity at 10 µM: 89.9 ± 4.3%
Caco‐2 [5]
  IC50: 14.6 ± 2 µM
EA.hy926 [6]
  activity at 1 µM: 123 ± 9.5%
  activity at 10 µM: 95.5 ± 5.1%
HT‐29 [7]
  IC50: 20.9 ± 0.9 µM
[8]
  solubility at 90 min: 8.1 ± 1.6 µM (≈ 2.62 µg/mL)
  solubility at 24 h: 14.5 ± 1.1 µM (≈ 4.69 µg/mL)
EA.hy926 [9]
  IC50: 3.8 µM
EA.hy926 [10]
  IC50: 8.5 ± 0.4 µM
[11]
  FRAP (Trolox equivalent per μM): 0.42 Trolox equivalent per μM
  FRAP (curcumin equivalent per μM): 0.40 curcumin equivalent per μM
Caco‐2 [12]
  IC50: 25 ± 1.8 µM
Caco‐2 [13]
  change of intracellular ROS in words: significantly increased ROS production
  activity at 1 µM: 106 ± 8.4%
  activity at 10 µM: 120 ± 8.7%
HepG2 [14]
  IC50: 16.8 ± 0.9 µM

## O=C(/C=C(O)/C=C/c1cccs1)/C=C/c1c[nH]c2ccccc12 [3 m, (1E,4Z,6E)‐5‐Hydroxy‐1‐(1H‐indol‐3‐yl)‐7‐(thiophen‐2‐yl)hepta‐1,4,6‐trien‐3‐one]
HepG2 [1]
  activity at 1 µM: 318 ± 13.2%
  activity at 10 µM: 424 ± 28.4%
HT‐29 [2]
  IC50: 6.9 µM
HepG2 [3]
  IC50: 4.7 ± 0.2 µM
HT‐29 [4]
  activity at 1 µM: 247 ± 15.5%
  activity at 10 µM: 337 ± 22%
Caco‐2 [5]
  IC50: 0.5 ± 0.3 µM
EA.hy926 [6]
  activity at 1 µM: 344 ± 7.1%
  activity at 10 µM: 322 ± 9.6%
HT‐29 [7]
  IC50: 4.8 ± 0.3 µM
[8]
  solubility at 90 min: 1.27 µM (≈ 0.408 µg/mL)
  solubility at 24 h: 1.25 µM (≈ 0.402 µg/mL)
EA.hy926 [9]
  IC50: 8.6 ± 0.5 µM
EA.hy926 [10]
  IC50: 4.4 ± 0.4 µM
[11]
  FRAP (Trolox equivalent per μM): 0.10 Trolox equivalent per μM
  FRAP (curcumin equivalent per μM): 0.09 curcumin equivalent per μM
Caco‐2 [12]
  IC50: 5.7 ± 0.2 µM
Caco‐2 [13]
  activity at 1 µM: 238 ± 5.5%
  activity at 10 µM: 295 ± 11.1%
HepG2 [14]
  IC50: 10.8 ± 1.6 µM
